# According to ChEMBL document CHEMBL1949585, “Design, synthesis and evaluation of telomerase inhibitory, hTERT repressing, and anti-proliferation activities of symmetrical 1,8-disubstituted amidoanthraquinones” (Eur J Med Chem, 2012):
# Calls of active or inactive are those of the source. The calls are words filed in the database; no cut-off is given here.
# Experiments:
# [1] = Cytotoxicity against human H1299 cells assessed as cell growth at 1 uM after 48 hrs by MTT assay; assay type: functional; conditions: NCI-H1299, 48 h, read-out: Activity
# Outline: (§1)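 H1299 non-small lung cancer cells were grown in RPMI 1640 with 10% FBS and penicillin/streptomycin at 37 °C in 5% CO2. About 2×10³ cells were seeded per well and held 24 h, then washed with PBS and given fresh medium. Compound, freshly dissolved in DMSO and diluted in complete medium, was added for 48 h. MTT was read at 550 nm after SDS/DMF lysis at 37 °C for 16 h. Values are from three experiments, untreated = 100%, ±SD.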
# [2] = Inhibition of human TERT expression in H1299 cells at 10 uM after 24 hrs by secreted alkaline phosphatase reporter gene assay relative to control; values are per cent of control; conditions: NCI-H1299
# [3] = system: H1299; test: Inhibition of human telomerase in H1299 cell lysate compound incubated post-telomerase extension by PCR-based telomeric repeat amplification protocol assay; assay type: cell-free
# Outline: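 Modified TRAP assay (TRAP-M) to test for interference with Taq polymerase. Compound was added to H1299 extract reactions right after the telomerase extension step and before PCR amplification.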
# [4] = Cytotoxicity against human H1299 cells assessed as cell growth at 10 uM after 48 hrs by MTT assay; assay type: functional; conditions: NCI-H1299, 48 h, read-out: Activity; outline: as §1
# [5] = Inhibition of human TERT expression in H1299 cells at 1 uM after 24 hrs by secreted alkaline phosphatase reporter gene assay relative to control; values are per cent of control; conditions: NCI-H1299
# [6] = Cytotoxicity against human H1299 cells assessed as cell growth at 100 uM after 48 hrs by MTT assay; assay type: functional; conditions: NCI-H1299, 48 h, read-out: Activity; outline: as §1
# [7] = (§2) Inhibition of human telomerase in H1299 cell lysate compound incubated for 5 mins prior to telomerase extension by PCR-based telomeric repeat amplification protocol assay; assay type: cell-free
# Outline: (§3)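 TRAP assay on telomerase-active H1299 cell extracts, with RNase A-treated extract as the negative control. Compound was preincubated with extract for 5 min at room temperature before the telomerase extension and PCR amplification. The initial screen used 10 µM, and IC50 came from a dose series.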
# [8] = system: H1299; test: as §2; assay type: cell-free; outline: as §3
# [9] = system: H1299; test: Inhibition of human telomerase in H1299 cell lysate at 10 uM by PCR-based telomeric repeat amplification protocol assay; assay type: cell-free; outline: as §3
# [10] = Inhibition of human TERT expression in H1299 cells at 100 uM after 24 hrs by secreted alkaline phosphatase reporter gene assay relative to control; values are per cent of control; conditions: NCI-H1299
smiles,measurement,setting,value
CC(C)NCCC(=O)Nc1cccc2c1C(=O)c1c(NC(=O)CCNC(C)C)cccc1C2=O,growth at 1 µM,[1],101%
same,"level, % of control",[2],16%
same,inhibition,[3],Dose-dependent effect
same,growth at 10 µM,[4],29%
same,"level, % of control",[5],106%
same,growth at 100 µM,[6],14%
same,IC50,[7],3000 nM
same,inhibition,[8],Dose-dependent effect
same,inhibition,[9],Active
same,"level, % of control",[10],0%
